Data set [1] deals with Mus musculus. The data set is described as follows: Ex vivo inhibition of SCD1 in C57BL/6J mouse liver assessed as residual activity at 10 mg/kg, po treated for 24 hrs followed by incubation with [14C]stearoyl-CoA substrate for 10 mins by TLC assay relative to control. Type of data set: functional. The gist of the method:
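Male 6-week-old C57BL/6J mice dosed orally as a suspension in 0.5% methylcellulose. Liver or eyelid was taken 6 or 24 h later and homogenized in 100 mM Tris-HCl pH 7.4 with 0.25 M sucrose. S9 was obtained at 10,000 × g, 4 °C. S9 was incubated with [14C]stearoyl-CoA, NADH, MgCl2 and cytochrome b5 at room temperature, 10 min for liver and 30 min for eyelid. Lipids were saponified and run on AgNO3 TLC to quantify stearate and oleate. Result is % of vehicle control.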

Data set [2] can be described thus: Plasma concentration in high sucrose diet Sprague-Dawley rat at 10 mg/kg, po treated after 6 hrs. The class given is ADME, organism-based. The gist of the method:
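Sprague-Dawley rats on a high sucrose diet, given a single oral 10 mg/kg dose. Plasma, liver and eyelid drug concentrations were measured 6 h later, n=3. Liver/eyelid ratio was taken from the tissue concentrations.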

Data set [3] deals with T1, Cytochrome P450 2A6 (Homo sapiens, UniProt P11509).
T1 sequence (P11509 whole entry): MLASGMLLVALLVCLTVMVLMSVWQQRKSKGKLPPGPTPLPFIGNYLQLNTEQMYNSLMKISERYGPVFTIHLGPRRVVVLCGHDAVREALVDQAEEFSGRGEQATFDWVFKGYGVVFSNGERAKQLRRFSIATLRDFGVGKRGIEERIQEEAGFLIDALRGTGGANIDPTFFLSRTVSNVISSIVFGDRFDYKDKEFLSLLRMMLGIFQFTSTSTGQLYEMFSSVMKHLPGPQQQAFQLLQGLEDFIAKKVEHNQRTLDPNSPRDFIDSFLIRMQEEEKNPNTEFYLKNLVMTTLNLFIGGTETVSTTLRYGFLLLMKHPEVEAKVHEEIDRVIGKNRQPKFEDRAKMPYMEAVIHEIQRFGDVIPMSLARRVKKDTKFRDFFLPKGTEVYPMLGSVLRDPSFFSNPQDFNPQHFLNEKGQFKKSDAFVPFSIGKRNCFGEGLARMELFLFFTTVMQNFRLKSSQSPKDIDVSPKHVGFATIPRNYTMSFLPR
The data set is described as follows: Inhibition of CYP2A6 (unknown origin). The class given is ADME.

Data set [4] deals with Cytochrome P450 3A4 (Homo sapiens, UniProt P08684). The data set is described as follows: Inhibition of CYP3A4 (unknown origin). Type of data set: ADME.
In data set [5] the target is T2, Cytochrome P450 1A2 (Homo sapiens, UniProt P05177).
T2 sequence (P05177 whole entry): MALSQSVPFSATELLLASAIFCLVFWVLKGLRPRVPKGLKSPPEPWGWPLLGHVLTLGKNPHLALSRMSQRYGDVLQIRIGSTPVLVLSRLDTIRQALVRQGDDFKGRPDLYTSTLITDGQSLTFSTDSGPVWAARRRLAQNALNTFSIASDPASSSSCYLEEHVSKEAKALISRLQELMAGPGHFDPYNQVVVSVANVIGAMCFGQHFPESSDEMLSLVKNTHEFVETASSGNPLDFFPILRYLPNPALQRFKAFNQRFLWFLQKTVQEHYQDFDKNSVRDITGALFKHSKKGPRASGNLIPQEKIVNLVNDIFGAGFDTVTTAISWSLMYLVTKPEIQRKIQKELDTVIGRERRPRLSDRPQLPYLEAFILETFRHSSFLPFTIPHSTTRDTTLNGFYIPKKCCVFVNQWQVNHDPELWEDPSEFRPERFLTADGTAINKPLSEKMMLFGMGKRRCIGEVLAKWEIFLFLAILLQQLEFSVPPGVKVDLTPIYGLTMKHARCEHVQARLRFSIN
The data set is described as follows: Inhibition of CYP1A2 (unknown origin). The class given is ADME.

Data set [6] can be described thus: Oral bioavailability in Sprague-Dawley rat at 10 mg/kg. The class given is ADME, organism-based. Particulars: in vivo. Summed up: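 Two male Sprague-Dawley rats per route, 10 mg/kg po and 1 mg/kg iv. Cmax, tmax, terminal-phase half-life and AUC0-inf were taken from plasma concentration–time curves. Bioavailability was derived from the po and iv data.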

This note sets out measurements from ChEMBL document CHEMBL4265954, “Discovery of potent liver-selective stearoyl-CoA desaturase-1 (SCD1) inhibitors, thiazole-4-acetic acid derivatives, for the treatment of diabetes, hepatic steatosis, and obesity” (Eur J Med Chem, 2018).

Each structure is given as a SMILES string.

Chain of Cytochrome P450 3A4 (P08684 whole entry): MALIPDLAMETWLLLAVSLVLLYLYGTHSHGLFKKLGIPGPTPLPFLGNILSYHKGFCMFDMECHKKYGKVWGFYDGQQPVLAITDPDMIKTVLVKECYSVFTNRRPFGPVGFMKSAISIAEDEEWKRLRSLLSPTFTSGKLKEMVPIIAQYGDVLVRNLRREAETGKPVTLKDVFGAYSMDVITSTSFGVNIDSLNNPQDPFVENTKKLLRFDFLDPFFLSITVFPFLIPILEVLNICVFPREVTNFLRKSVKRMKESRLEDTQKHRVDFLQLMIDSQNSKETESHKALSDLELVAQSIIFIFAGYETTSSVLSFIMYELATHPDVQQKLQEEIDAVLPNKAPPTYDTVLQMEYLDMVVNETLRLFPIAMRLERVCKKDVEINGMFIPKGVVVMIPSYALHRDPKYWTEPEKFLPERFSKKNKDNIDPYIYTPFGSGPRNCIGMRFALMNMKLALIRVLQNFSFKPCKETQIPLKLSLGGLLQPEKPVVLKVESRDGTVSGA

A word on the IC50: it is the concentration at which inhibition is half-maximal. High values mean a need for much substance, low ones inhibition by little substance. In general, bioavailability refers to the share of a dose that reaches the circulation, judged against a reference dose that is usually intravenous. Read a low bioavailability as poor availability. In the case of `CCCCc1ccccc1NCc1ccc(C(=O)Nc2nc(CC(=O)O)cs2)s1`, the Activity in data set [1] was found to be 11%. Besides, the concentration at 6 h in data set [2] is 552 nM. Further, the half-maximal inhibitory concentration (IC50) in data set [3], in data set [4] and in data set [5] was greater than 50 µM in each case. In addition, the bioavailability in data set [6] worked out at 16%.
